Results as given in ChEMBL document CHEMBL1155448, “(3-Phenylsulfonylcycloalkano[e and d]pyrazolo[1,5-a]pyrimidin-2-yl)amines: potent and selective antagonists of the serotonin 5-HT6 receptor” (J Med Chem, 2010).

Experiments:
[1] = target: T1, 5-hydroxytryptamine receptor 6 (Homo sapiens, UniProt P50406); assay: Antagonist activity at human 5HT6 receptor expressed in HEK293 cells assessed as inhibition of serotonin-induced cAMP release; assay type: functional, cell-based
How it was run: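 Tetracycline-induced T-Rex 5-HT6 HEK cells in HBSS with 1 mM MgCl₂, 1 mM CaCl₂, 5 mM HEPES pH 7.4, 100 μM IBMX; compounds 15 min (0.1% DMSO final), then serotonin 10 nM final for 30 min at room temp. cAMP by LANCE TR-FRET. Ki from concentration-dependent inhibition; geometric mean of three to four independent experiments, each curve in duplicate.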

[2] = target: 5-hydroxytryptamine receptor 2B (Homo sapiens, UniProt P41595); assay: Antagonist activity at human 5HT2B receptor expressed in HEK293 cells assessed as inhibition of alpha-Me-serotonin-induced intracellular calcium mobilization by spectrophotometry; assay type: functional, cell-based
How it was run: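 Tetracycline-induced T-Rex 5-HT2B HEK cells, Fura-2AM loaded (4 μM, 30 min, room temp, dark), suspended at (3-4) × 10⁶ cells/mL, diluted into HEPES-buffered saline with 1.8 mM CaCl₂ in stirred cuvette. Compound added after 20-30 s baseline, then serotonin challenge; Fura-2 ratio 340/380 nm excitation, 510 nm emission. Ki from concentration-dependent inhibition; geometric mean of three to four experiments, duplicate curves.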

hERG (KCNH2) [3] = target: T2, hERG (KCNH2) (Homo sapiens, UniProt Q12809); assay: Inhibition of human ERG expressed in […] cells at 3 uM after 3 to 8 mins by voltage clamp assay; assay type: cell-based; details: HEK297 cells that express human ERG
How it was run: (§1)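 Automated whole-cell voltage clamp at 25 °C on HEK cells stably expressing human hERG; K-based intracellular (pH 7.2), Na-based extracellular (pH 7.4) solutions. 2 s pulses to +20 mV, 15 s interpulse; compound until steady current (3-8 min), washout, 10 μM cisapride control. Percent of vehicle tail current; triplicate, mean ± SEM at highest concentration.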

[4] = target: T1, 5-hydroxytryptamine receptor 6; assay: Antagonist activity at 5HT6 receptor; assay type: functional
How it was run: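 Human 5-HT6R expressed in HEK293 cells (T-Rex, tetracycline-induced a day before). Compounds preincubated 15 min in HBSS with 1 mM MgCl2, 1 mM CaCl2, 5 mM HEPES pH 7.4, 100 μM IBMX, 0.1% DMSO final. Serotonin then added to 10 nM final, 30 min at room temperature. cAMP measured by LANCE TR-FRET. Ki from concentration-dependent inhibition, geometric mean of 3-4 experiments, duplicate curves.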

hERG (KCNH2) [5] = target: T2, hERG (KCNH2); assay: Inhibition of human ERG expressed in […] cells at 10 uM after 3 to 8 mins by voltage clamp assay; assay type: cell-based; details: HEK297 cells that express human ERG; how it was run: as §1
[6] = target: T1, 5-hydroxytryptamine receptor 6; assay: Displacement of [3H]lysergic acid diethylamide from human recombinant 5HT6 receptor expressed in human HeLa cells; assay type: cell-based
How it was run: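 Ki from concentration-dependent displacement of [3H]lysergic acid diethylamide in a contracted radioligand binding assay; each curve measured in duplicate.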

hERG (KCNH2) [7] = target: T2, hERG (KCNH2); assay: Inhibition of human ERG expressed in […] cells at 90 uM after 3 to 8 mins by voltage clamp assay; assay type: cell-based; details: […] cells that express human ERG; how it was run: as §1

Sequence of 5-hydroxytryptamine receptor 2B (P41595 whole entry): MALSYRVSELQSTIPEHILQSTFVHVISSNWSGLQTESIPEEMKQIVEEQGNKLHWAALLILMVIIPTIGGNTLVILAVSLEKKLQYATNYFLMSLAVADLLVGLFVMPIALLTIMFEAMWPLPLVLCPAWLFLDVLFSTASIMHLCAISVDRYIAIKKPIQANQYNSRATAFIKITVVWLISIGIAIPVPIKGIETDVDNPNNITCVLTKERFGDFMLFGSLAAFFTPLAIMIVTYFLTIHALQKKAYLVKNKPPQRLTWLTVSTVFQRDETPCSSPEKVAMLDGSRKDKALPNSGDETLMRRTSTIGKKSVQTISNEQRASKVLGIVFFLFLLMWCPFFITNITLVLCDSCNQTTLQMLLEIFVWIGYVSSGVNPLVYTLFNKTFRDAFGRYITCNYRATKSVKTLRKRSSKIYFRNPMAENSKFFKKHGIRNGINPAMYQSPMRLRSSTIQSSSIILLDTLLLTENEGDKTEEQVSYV
T1 sequence (P50406 whole entry): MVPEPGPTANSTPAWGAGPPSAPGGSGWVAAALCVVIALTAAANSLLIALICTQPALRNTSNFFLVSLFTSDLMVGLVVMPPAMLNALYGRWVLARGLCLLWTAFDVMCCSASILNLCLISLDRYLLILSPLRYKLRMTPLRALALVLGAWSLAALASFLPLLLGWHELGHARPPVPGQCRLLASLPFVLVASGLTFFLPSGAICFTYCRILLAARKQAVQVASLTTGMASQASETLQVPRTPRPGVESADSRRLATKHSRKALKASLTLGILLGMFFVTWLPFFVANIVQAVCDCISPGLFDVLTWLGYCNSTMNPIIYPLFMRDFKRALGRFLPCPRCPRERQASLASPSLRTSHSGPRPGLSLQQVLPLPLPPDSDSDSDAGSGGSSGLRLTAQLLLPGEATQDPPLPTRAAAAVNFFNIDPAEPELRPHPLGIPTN
T2 sequence (Q12809 whole entry): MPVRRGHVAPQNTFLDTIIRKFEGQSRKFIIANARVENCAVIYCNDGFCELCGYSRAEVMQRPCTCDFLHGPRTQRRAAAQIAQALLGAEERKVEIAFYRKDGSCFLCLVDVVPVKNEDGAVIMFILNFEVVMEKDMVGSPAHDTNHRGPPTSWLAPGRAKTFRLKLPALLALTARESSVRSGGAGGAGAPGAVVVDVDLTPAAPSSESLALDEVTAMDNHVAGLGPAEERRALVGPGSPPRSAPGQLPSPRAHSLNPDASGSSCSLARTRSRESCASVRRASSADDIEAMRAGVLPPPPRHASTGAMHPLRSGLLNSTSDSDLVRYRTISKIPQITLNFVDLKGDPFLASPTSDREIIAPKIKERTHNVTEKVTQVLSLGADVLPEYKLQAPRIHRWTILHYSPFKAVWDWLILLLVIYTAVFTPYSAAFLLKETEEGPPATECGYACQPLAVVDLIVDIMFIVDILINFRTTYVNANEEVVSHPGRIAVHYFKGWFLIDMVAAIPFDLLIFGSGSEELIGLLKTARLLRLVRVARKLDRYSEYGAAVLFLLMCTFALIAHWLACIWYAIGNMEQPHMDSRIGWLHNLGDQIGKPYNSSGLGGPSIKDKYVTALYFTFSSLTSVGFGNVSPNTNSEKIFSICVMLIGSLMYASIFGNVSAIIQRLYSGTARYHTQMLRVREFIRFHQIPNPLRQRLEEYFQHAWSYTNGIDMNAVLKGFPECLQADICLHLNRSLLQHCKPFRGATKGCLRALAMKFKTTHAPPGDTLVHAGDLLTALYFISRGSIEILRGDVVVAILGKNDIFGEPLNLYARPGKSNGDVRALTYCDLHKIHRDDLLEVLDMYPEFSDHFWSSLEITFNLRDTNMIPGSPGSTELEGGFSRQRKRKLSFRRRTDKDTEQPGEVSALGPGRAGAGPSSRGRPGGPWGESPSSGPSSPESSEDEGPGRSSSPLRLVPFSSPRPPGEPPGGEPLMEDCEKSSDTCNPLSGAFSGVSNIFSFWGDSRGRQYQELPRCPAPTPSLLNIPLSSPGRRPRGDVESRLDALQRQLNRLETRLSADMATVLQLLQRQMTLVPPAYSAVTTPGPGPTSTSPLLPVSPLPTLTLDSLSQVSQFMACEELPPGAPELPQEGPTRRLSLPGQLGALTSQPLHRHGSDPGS

Ki [1] [nM] | Ki [2] [nM] | SMILES | also measured
28.8 | – | CN(C)c1nn2c3c(cnc2c1S(=O)(=O)c1ccccc1)CCC3 | –
0.259 | 153 | CNc1nn2c3c(cnc2c1S(=O)(=O)c1ccccc1)CCCC3 | –
– | – | CNc1nn2c(C)c3c(nc2c1S(=O)(=O)c1ccccc1)CCCC3 | inhibition at 3 µM (hERG (KCNH2) [3]): 12.5%
869 | – | Cc1nc2c(S(=O)(=O)c3ccccc3)c(N3CCNCC3)nn2c2c1CCC2 | –
0.542 | 169 | CNc1nn2cc3c(nc2c1S(=O)(=O)c1ccccc1)CCCC3 | –
25.5 | – | Cc1nc2c(S(=O)(=O)c3ccccc3)c(N(C)C)nn2c2c1CCC2 | –
0.413 | 188 | CNc1nn2c3c(c(C)nc2c1S(=O)(=O)c1ccccc1)CCC3 | inhibition at 3 µM (hERG (KCNH2) [3]): 4.3%
– | – | CSc1nn2c3c(c(C)nc2c1S(=O)(=O)c1ccccc1)CCCC3 | IC50 [4]: 6 nM
– | – | CNc1nn2c3c(c(C)nc2c1S(=O)(=O)c1ccccc1)CCCC3 | inhibition at 10 µM (hERG (KCNH2) [5]): 52.4%
0.375 | 464 | CNc1nn2c3c(cnc2c1S(=O)(=O)c1ccccc1)CCC3 | Ki [6]: 0.088 nM; inhibition at 90 µM (hERG (KCNH2) [7]): 29.5%
1760 | – | Cc1nc2c(S(=O)(=O)c3ccccc3)c(N3CCNCC3)nn2c2c1CCCC2 | –
